Test results from ChEMBL document CHEMBL1148398, “Design, synthesis, and biological evaluation of thio-containing compounds with serum HDL-cholesterol-elevating properties” (2004).

What was measured:
Assay type in all cases: functional
Cricetinae gen. sp. [1] = assay: Percent change in total plasma cholesterol following oral administration of compound in hypercholesterolemic hamsters at 100 mg/kg/day for 14 days
Outline: (§1)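 Male Syrian Golden hamsters pre-fed chow plus 0.25% cholesterol for 2 weeks and kept on it. Dosed 100 mg/kg/day by oral gavage in 2% Tween 80/saline for 14 days. Serum total cholesterol and glycerol-blanked triglycerides read enzymatically; lipoproteins separated by FPLC with cholesterol measured in each fraction. % change versus vehicle controls; six per group, p < 0.05.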

Cricetinae gen. sp. [2] = assay: Percent change in triglycerides following oral administration of compound in hypercholesterolemic hamsters at 100 mg/kg/day for 14 days; outline: as §1
Cricetinae gen. sp. [3] = assay: Percent change in very low-density lipoprotein cholesterol following oral administration of compound in hypercholesterolemic hamsters at 100 mg/kg/day for 14 days; outline: as §1
Cricetinae gen. sp. [4] = assay: Percent change in high-density lipoprotein cholesterol following oral administration of compound in hypercholesterolemic hamsters at 100 mg/kg/day for 14 days; outline: as §1
Cricetinae gen. sp. [5] = assay: Percent change in low-density lipoprotein cholesterol following oral administration of compound in hypercholesterolemic hamsters at 100 mg/kg/day for 14 days; outline: as §1
Rattus norvegicus [6] = assay: Percent change in total plasma cholesterol following oral administration of compound in normal chow-fed rats at 100 mg/kg/day for 4 days
Outline: (§2)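 Chow-fed male Sprague–Dawley CD rats, 60–80 g, gavaged 100 mg/kg/day for 4 days in 1.3% Tween 80/0.25% CMC. Fasted overnight, bled 24 h after the last dose. Total cholesterol and glycerol-blanked triglycerides read enzymatically; lipoproteins by FPLC with cholesterol per fraction. % change versus control; six per group, p < 0.05.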

Rattus norvegicus [7] = assay: Percent change in total plasma cholesterol in hypercholesterolemic rats dosed at 100 mg/kg/day for 8 days
Rattus norvegicus [8] = assay: Percent change in high-density lipoprotein cholesterol following oral administration of compound in normal chow-fed rats at 100 mg/kg/day for 4 days; outline: as §2
Rattus norvegicus [9] = assay: Percent change in high-density lipoprotein cholesterol in hypercholesterolemic rats dosed at 100 mg/kg/day for 8 days
Rattus norvegicus [10] = assay: Percent change in low-density lipoprotein cholesterol following oral administration of compound in normal chow-fed rats at 100 mg/kg/day for 4 days; outline: as §2
Rattus norvegicus [11] = assay: Percent change in triglycerides in hypercholesterolemic rats at a dose of 100 mg/kg/day for 8 days
Rattus norvegicus [12] = assay: Percent change in very low-density lipoprotein cholesterol following oral administration of compound in normal chow-fed rats at 100 mg/kg/day for 4 days; outline: as §2
Rattus norvegicus [13] = assay: Percent change in triglycerides following oral administration of compound in normal chow-fed rats at 100 mg/kg/day for 4 days; outline: as §2

| Structure (SMILES) | Change (Cricetinae gen. sp. [1]) [%] | Change (Cricetinae gen. sp. [2]) [%] | Change (Cricetinae gen. sp. [3]) [%] | Change (Cricetinae gen. sp. [4]) [%] | Change (Cricetinae gen. sp. [5]) [%] | Change (Rattus norvegicus [6]) [%] | Change (Rattus norvegicus [7]) [%] | Change (Rattus norvegicus [8]) [%] | Change (Rattus norvegicus [9]) [%] | Change (Rattus norvegicus [10]) [%] | Change (Rattus norvegicus [11]) [%] | Change (Rattus norvegicus [12]) [%] | Change (Rattus norvegicus [13]) [%] |
| --- | --- | --- | --- | --- | --- | --- | --- | --- | --- | --- | --- | --- | --- |
| Cc1cccc(C)c1N1C(=O)CN(C(C)C)C1=S | -3.1 | -7.3 | 8.9 | 1.7 | 17.2 | 56.1 | -25 | 71.2 | 146 | -5.8 | -43 | -10.5 | -42.9 |
| Cc1ccc(C)c(N2C(=O)CON(C)C2=S)c1 | -13.8 | -23.8 | -25.5 | 48.3 | -40.1 | 75.2 | 28 | 87.2 | 72 | 9.1 | 26 | 61.5 | -31.6 |
| Cc1cccc(Cl)c1N1C(=O)CON(C)C1=S | -21.4 | 38.6 | 5.2 | -28.1 | -22.4 | 40.4 | -2.7 | 52.8 | 100 | 11.7 | -30 | 80.8 | -61.5 |
| CCN1CCC(=O)N(c2ccc(Cl)cc2C)C1=S | 2 | -30.7 | 6.3 | 47.8 | -26.8 | 80.7 | 40 | 75.5 | 126 | 38.9 | -16 | -15 | -53.1 |
| CCN1CC(=O)N(c2ccc(C)cc2C)C1=S | 10.7 | 9.6 | 14.5 | 33.3 | -11.6 | 55.5 | 25 | 61.2 | 83 | 8.3 | -34 | 15.6 | -35.4 |
| CCN1CCC(=O)N(c2c(C)cccc2C)C1=S | -3 | 8.6 | 22.7 | 0.7 | 24 | 70.4 | 11 | 97.4 | 184 | 0 | -12 | -5.2 | -11.4 |
| CCN1CCC(=O)N(c2ccccc2F)C1=S |  |  |  |  |  | 48.7 | 21 | 55.3 | 72 | -4 | -26 | 20.1 | -4 |
| C#CCN1CC(=O)N(c2c(C)cccc2C)C1=S |  |  |  |  |  | 98 | -15 | 85.1 | 325 | 27.9 | 0 | -23 | -48.5 |
| Cc1cc(Cl)ccc1N1C(=O)CON(C)C1=S |  |  |  |  |  | 51.4 | 4 | 53.4 | 221 | 20.8 | -38 | 114.7 | -4.3 |
| CCN1CC(=O)N(c2c(C)cccc2Cl)C1=S | -32.2 | -77.1 | -74.4 | 13.8 | -39.1 | 79.8 | -34 | 62.9 | 222 | -35 | -20 | 41.4 | -57.1 |
| Cc1cccc(Cl)c1N1C(=O)CN(C)C1=S |  |  |  |  |  | 71.2 | 17 | 75.7 | 84 | 0 | -56 | 89.4 | -37.9 |
| CCN1CC(=O)N(c2ccccc2C(C)C)C1=S | -5.9 | -10.1 | -4.5 | 19.5 | -41 | 111.4 | 71 | 90.6 | 201 | 24.6 | 10 | 73.7 | -27.5 |
| CCN1CC(=O)N(c2ccccc2C(F)(F)F)C1=S |  |  |  |  |  | 67.2 | 18 | 103.5 | 116 | -13.3 | 35 | 52.6 | -6.3 |
| CCN1C(=S)N(c2cc(Cl)ccc2C)C(=O)C1OC (stereo not given) | 3.8 | -36.4 | -35.8 | 57.4 | -19 | 102.3 | 6 | 91.6 | 140 | 11.9 | -33 | 83.6 | -10.6 |
| CCN1CC(=O)N(c2cccc(Cl)c2Cl)C1=S | -8 | -12.3 | -5.9 | 0 | -8.1 | 89.6 | 11 | 85.3 | 98 | 20.4 | -23 | 57.9 | 18.3 |
| CN1OCC(=O)N(c2cccc3c2CCC3)C1=S |  |  |  |  |  | 78.5 | -2 | 81.8 | 192 | 42.3 | -26 | 68 | -31.2 |
| CON1CC(=O)N(c2cc(Cl)ccc2C)C1=S |  |  |  |  |  | 134.4 | 41 | 102.4 | 160 | 87.5 | -62 | 249.5 | -10.8 |
| COc1ccc(Cl)cc1N1C(=O)CON(C)C1=S | -7.9 | -26.5 | -32.6 | 23.5 | -20.2 | 67.7 | 44 | 71.3 | 78 | 8.6 | 7 | 25 | -7.4 |
| CCN1C(=O)C(=O)N(c2c(C)cccc2C)C1=S |  |  |  |  |  | 138.2 | -21 | 114.4 | 186 | 73.2 | -48 | 409.7 | -32.8 |
| C=CCN1CC(=O)N(c2c(C)cccc2C)C1=S |  |  |  |  |  | 86 | -5 | 120.4 | 177 | -18.8 | -45 | -45.8 | -29.9 |
| CCc1cccc(C)c1N1C(=O)CN(CC)C1=S |  |  |  |  |  | 52.8 | -19 | 61.9 | 112 | -6.5 | -10 | -29.2 | -8.2 |
| CCN1CC(=O)N(c2c(C)cccc2C)C1=S |  |  |  |  |  | 106.7 | -28 | 93.6 | 181 | 43.8 | -23 | 13 | -12.8 |
| Cc1ccc(Cl)cc1N1C(=O)CON(C)C1=S |  |  |  |  |  | 85.7 | 5.7 | 83.5 | 236 | 29.9 | -10 | 23.1 | -26.2 |
| CCN1CC(=O)N(c2ccc(OC(F)(F)F)cc2)C1=S |  |  |  |  |  | 197.6 | -1 | 71.4 | 265 | 127.5 | -72 | 543.5 | 2.8 |
| CN1OCC(=O)N(c2ccc(C(C)(C)C)cc2)C1=S |  |  |  |  |  | 62 | 2 | 61.6 | 170 | 2.6 | -51 | 176.5 | -24.6 |
